Measurements as given in ChEMBL document CHEMBL4130487, “A pentanoic acid derivative targeting matrix metalloproteinase-2 (MMP-2) induces apoptosis in a chronic myeloid leukemia cell line” (Eur J Med Chem, 2017).

Assays:
K562 [1] = experiment: Downregulation of MMP2 protein expression in human K562 cells assessed as MMP2 negative population at 5 uM after 48 hrs by FITC staining based flow cytometry (reference value: 1.6%)
K562 [2] = experiment: Cell cycle arrest in human K562 cells assessed as accumulation at sub-G1 phase at 2.5 uM after 24 hrs by propidium iodide staining based flow cytometry (reference value: 1%)
K562 [3] = experiment: Induction of apoptosis in human K562 cells assessed as increase in early apoptotic cells at 2.5 to 10 uM after 48 hrs by Annexin V-FITC/propidium iodide staining based flow cytometry relative to control; type: functional
K562 [4] = experiment: Induction of apoptosis in human K562 cells assessed as late apoptotic cells at 2.5 uM after 48 hrs by Annexin V-FITC/propidium iodide staining based flow cytometry (reference value: 0.3%); type: functional
K562 [5] = experiment: Cell cycle arrest in human K562 cells assessed as accumulation at G1/S-phase at 10 uM after 24 hrs by propidium iodide staining based flow cytometry (reference value: 21.8%)
K562 [6] = experiment: Induction of apoptosis in human K562 cells assessed as necrotic cells at 5 uM after 48 hrs by Annexin V-FITC/propidium iodide staining based flow cytometry (reference value: 0%); type: functional
K562 [7] = experiment: Induction of apoptosis in human K562 cells assessed as increase in late apoptotic cells at 2.5 to 10 uM after 48 hrs by Annexin V-FITC/propidium iodide staining based flow cytometry relative to control; type: functional
K562 [8] = experiment: Cell cycle arrest in human K562 cells assessed as accumulation at G1-phase at 10 uM after 48 hrs by propidium iodide staining based flow cytometry (reference value: 27.5%); type: functional
K562 [9] = experiment: Downregulation of MMP2 protein expression in human K562 cells assessed as MMP2 positive population at 10 uM after 48 hrs by FITC staining based flow cytometry (reference value: 98.4%)
K562 [10] = experiment: Anti-invasive activity against human K562 cells assessed as at 2.5 uM after 24 hrs by CyQuantGR dye based fluorimetric QCM EC matrix assay relative to control; type: functional; details: K562, 24 h
Method in brief: (§1)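 K562 cells (1X10^6 cells/ml) starved overnight in FBS-free medium, then placed in inserts in FBS-free medium with 5% BSA, with 5% FBS medium below as chemoattractant. Treated at 2.5, 5 and 10 μM in triplicate for 24 h alongside an untreated control. Invaded cells were detached, stained with CyQuantGR and read by fluorescence (ex 480/em 520 nm). Results given as % of control, mean ± SD.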

K562 [11] = experiment: Cell cycle arrest in human K562 cells assessed as accumulation at sub-G1 phase at 10 uM after 48 hrs by propidium iodide staining based flow cytometry (reference value: 1%); type: functional
K562 [12] = experiment: Anti-invasive activity against human K562 cells at 10 uM after 24 hrs by CyQuantGR dye based fluorimetric QCM EC matrix assay relative to control; type: functional; details: K562, 24 h
Method in brief: as §1

K562 [13] = experiment: Downregulation of MMP2 protein expression in human K562 cells assessed as MMP2 negative population at 10 uM after 48 hrs by FITC staining based flow cytometry (reference value: 1.6%)
[14] = biological target: Matrix metalloproteinase-9 (Homo sapiens, UniProt P14780); experiment: Inhibition of recombinant human MMP9 (Phe107 to Pro449 residues) expressed in Escherichia coli using Ac-Pro-Leu-Gly-S-Leu-Leu-Gly-OEt as substrate after 1 hr measured at 1 min time interval for 30 mins by microplate photometric method
Method in brief: (§2)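 Commercial MMP kits; compound preincubated with enzyme before chromogenic substrate was added. Reactions at 37 °C for 1 h, with at least six inhibitor concentrations in triplicate. Absorbance at 410 nm read every 1 min for 30 min. NNGH used as reference inhibitor. IC50 taken from semi-logarithmic dose-response plots.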

MDA-MB-231 = experiment: Cytotoxicity against human MDA-MB-231 cells assessed as reduction in cell viability after 48 hrs by MTT assay; type: functional, cell-based; details: MDA-MB-231, 48 h
Method in brief: (§3)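 A549, MDA-MB-231, K562, U937 and PBMC (PBMC from healthy donors) seeded at 1×10^3 cells/well and left 24 h, then exposed to compounds for 48 h at 37 °C, 5% CO2. Adherent lines were grown in DMEM, the others in RPMI-1640 with 10% heat-inactivated FBS. MTT read-out; viability expressed as % of untreated control. IC50 taken as the concentration giving 50% viability loss.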

K562 [15] = experiment: Cell cycle arrest in human K562 cells assessed as accumulation at sub-G1 phase at 5 uM after 24 hrs by propidium iodide staining based flow cytometry (reference value: 1%)
K562 [16] = experiment: Cell cycle arrest in human K562 cells assessed as accumulation at G2/M-phase at 2.5 uM after 24 hrs by propidium iodide staining based flow cytometry (reference value: 35.3%)
PBMC = experiment: Cytotoxicity against human PBMC assessed as reduction in cell viability after 48 hrs by MTT assay; type: cell-based
Method in brief: as §3

K562 [17] = experiment: Induction of apoptosis in human K562 cells assessed as necrotic cells at 2.5 uM after 48 hrs by Annexin V-FITC/propidium iodide staining based flow cytometry (reference value: 0%); type: functional
K562 [18] = experiment: Induction of apoptosis in human K562 cells assessed as late apoptotic cells at 5 uM after 48 hrs by Annexin V-FITC/propidium iodide staining based flow cytometry (reference value: 0.3%); type: functional
[19] = biological target: Macrophage metalloelastase (Homo sapiens, UniProt P39900); experiment: Inhibition of recombinant human MMP12 (Phe99 to Leu271 residues) expressed in Escherichia coli using Ac-Pro-Leu-Gly-S-Leu-Leu-Gly-OEt as substrate after 1 hr measured at 1 min time interval for 30 mins by microplate photometric method
Method in brief: as §2

K562 [20] = experiment: Induction of apoptosis in human K562 cells assessed as early apoptotic cells at 10 uM after 48 hrs by Annexin V-FITC/propidium iodide staining based flow cytometry (reference value: 9.6%); type: functional
K562 [21] = experiment: Downregulation of MMP2 protein expression in human K562 cells assessed as MMP2 negative population at 2.5 uM after 48 hrs by FITC staining based flow cytometry (reference value: 1.6%)
K562 [22] = experiment: Cell cycle arrest in human K562 cells assessed as accumulation at G1-phase at 5 uM after 48 hrs by propidium iodide staining based flow cytometry (reference value: 27.5%); type: functional
K562 [23] = experiment: Cell cycle arrest in human K562 cells assessed as accumulation at G1-phase at 2.5 uM after 24 hrs by propidium iodide staining based flow cytometry (reference value: 27.5%)
K562 [24] = experiment: Cell cycle arrest in human K562 cells assessed as accumulation at G1/S-phase at 2.5 uM after 24 hrs by propidium iodide staining based flow cytometry (reference value: 21.8%)

Sequence of Matrix metalloproteinase-9 (P14780 whole entry): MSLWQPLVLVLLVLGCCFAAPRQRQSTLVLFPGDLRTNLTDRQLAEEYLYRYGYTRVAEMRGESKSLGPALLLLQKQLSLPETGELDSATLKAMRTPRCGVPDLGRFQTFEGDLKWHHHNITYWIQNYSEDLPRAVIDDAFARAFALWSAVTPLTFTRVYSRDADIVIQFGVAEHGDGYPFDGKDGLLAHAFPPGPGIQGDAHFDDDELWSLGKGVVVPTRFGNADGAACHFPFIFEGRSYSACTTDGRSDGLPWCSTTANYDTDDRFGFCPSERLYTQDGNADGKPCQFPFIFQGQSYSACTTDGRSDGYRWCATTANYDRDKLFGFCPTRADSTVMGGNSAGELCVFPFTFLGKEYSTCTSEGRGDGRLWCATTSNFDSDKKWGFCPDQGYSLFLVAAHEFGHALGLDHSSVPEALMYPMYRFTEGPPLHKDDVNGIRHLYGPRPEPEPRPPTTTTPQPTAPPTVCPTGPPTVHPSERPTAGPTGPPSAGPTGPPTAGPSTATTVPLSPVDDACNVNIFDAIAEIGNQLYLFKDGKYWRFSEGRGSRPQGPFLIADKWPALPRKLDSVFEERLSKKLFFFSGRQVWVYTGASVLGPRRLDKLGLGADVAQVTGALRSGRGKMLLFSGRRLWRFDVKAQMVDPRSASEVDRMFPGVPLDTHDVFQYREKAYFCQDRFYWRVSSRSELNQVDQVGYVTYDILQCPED
Sequence of Macrophage metalloelastase (P39900 whole entry): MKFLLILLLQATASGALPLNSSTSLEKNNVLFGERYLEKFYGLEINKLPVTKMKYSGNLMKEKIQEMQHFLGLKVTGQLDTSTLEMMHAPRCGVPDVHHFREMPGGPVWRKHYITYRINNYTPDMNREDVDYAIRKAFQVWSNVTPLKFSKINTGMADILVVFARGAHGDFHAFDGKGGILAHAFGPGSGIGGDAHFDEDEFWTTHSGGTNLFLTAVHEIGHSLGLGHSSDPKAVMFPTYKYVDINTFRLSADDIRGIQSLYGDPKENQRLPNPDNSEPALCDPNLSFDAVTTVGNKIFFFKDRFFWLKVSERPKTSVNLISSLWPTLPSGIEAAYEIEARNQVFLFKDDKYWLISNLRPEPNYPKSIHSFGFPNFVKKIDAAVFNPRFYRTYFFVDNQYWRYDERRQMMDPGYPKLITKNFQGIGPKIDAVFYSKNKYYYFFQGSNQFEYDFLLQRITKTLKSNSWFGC

With `CCCCCNC(=O)CC[C@H](NS(=O)(=O)c1ccc([N+](=O)[O-])cc1)C(=O)O` the Activity (K562 [1]) was 81.1%, the Activity (K562 [2]) was 1.4% and the “fold change (FC)” value (K562 [3]) was “<=300”. The Activity (K562 [4]) was 11.6%, the Activity (K562 [5]) was 14% and the Activity (K562 [6]) was 0.1%. The “fold change (FC)” value (K562 [7]) was “<=300”, the Activity (K562 [8]) was 39.8% and the Activity (K562 [9]) was 15.6%. It also gave an inhibition at 2.5 µM (K562 [10]) of 12.4%, an Activity (K562 [11]) of 4.6% and an inhibition at 10 µM (K562 [12]) of 24.1%. It also gave an Activity (K562 [13]) of 84.4%, an IC50 [14] of 6.8 µM and an IC50 (MDA-MB-231) of 162 µM. The Activity (K562 [15]) was 2.4%, the Activity (K562 [16]) was 36% and the IC50 (PBMC) was over 1000 µM. For the same compound, the Activity (K562 [17]) was 0.5%, the Activity (K562 [18]) was 8.5% and the IC50 [19] was 493 µM. The Activity (K562 [20]) was 15.4%, the Activity (K562 [21]) was 73.7% and the Activity (K562 [22]) was 33.4%. It also gave an Activity (K562 [23]) of 30.7% and an Activity (K562 [24]) of 20%.
